pIC50: −log10 of the molar value. ≈ marks a conversion by molar mass, not a printed value. Calls of active or inactive are those of the source. The rule behind the calls is not given here.
How the values were obtained:
[1] = tested on: Mycobacteroides abscessus; assay: Antibacterial activity against Mycobacterium abscessus CIP104536 after 3 to 5 days by two fold serial dilution method; format: functional
Outline: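 Broth microdilution per CLSI in cation-adjusted Mueller–Hinton broth; exponential-phase inoculum 5 × 10^6 CFU/mL; two-fold serial dilutions from highest concentration, solvent wells as control; 30 °C for 3−5 days; MIC read visually and confirmed by absorbance at 560 nm; triplicate on three independent occasions.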

[2] = Selectivity index, ratio of IC50 for African green monkey Vero cells to MIC=<90 for Mycobacterium tuberculosis; format: toxicity; details: read-out: Selectivity Index
[3] = tested on: Mycobacteroides abscessus; assay: Antibacterial activity against CF patient derived Mycobacterium abscessus subsp. abscessus isolate 2648 rough variant after 3 to 5 days by two fold serial dilution method; format: functional
Outline: (§1)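 Broth microdilution in cation-adjusted Mueller−Hinton broth per CLSI; inoculum 5 × 10^6 CFU/mL of exponential-phase bacteria; two-fold serial dilutions, solvent-only wells as control; 30 °C for 3−5 days; MIC read visually and confirmed by absorbance at 560 nm; triplicate on three independent occasions.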

[4] = tested on: Mycobacteroides abscessus; assay: Antibacterial activity against CF patient derived Mycobacterium abscessus subsp. abscessus rough variant after 3 to 5 days by two fold serial dilution method; format: functional; outline: as §1
[5] = tested on: Mycobacteroides abscessus; assay: Antibacterial activity against non CF patient derived Mycobacterium abscessus subsp. abscessus isolate CIP104536 rough variant after 3 to 5 days by two fold serial dilution method; format: functional; outline: as §1
[6] = tested on: Mycobacteroides abscessus; assay: Antibacterial activity against CF patient derived Mycobacterium abscessus subsp. massiliense isolate 210 rough variant after 3 to 5 days by two fold serial dilution method; format: functional; outline: as §1
[7] = tested on: Mycobacteroides abscessus; assay: Antibacterial activity against Addison's disease patient derived Mycobacterium abscessus subsp. massiliense isolate CIP108297 rough variant after 3 to 5 days by two fold serial dilution method; format: functional; outline: as §1
[8] = tested on: Mycobacteroides abscessus; assay: Antibacterial activity against Addison's disease patient derived Mycobacterium abscessus subsp. massiliense isolate CIP108297 smooth variant after 3 to 5 days by two fold serial dilution method; format: functional; outline: as §1
[9] = tested on: Mycobacteroides abscessus; assay: Antibacterial activity against CF patient derived Mycobacterium abscessus subsp. massiliense isolate 111 smooth variant after 3 to 5 days by two fold serial dilution method; format: functional; outline: as §1
[10] = tested on: Mycobacteroides abscessus; assay: Antibacterial activity against CF patient derived Mycobacterium abscessus subsp. massiliense isolate 140 smooth variant after 3 to 5 days by two fold serial dilution method; format: functional; outline: as §1
[11] = tested on: Mycobacteroides abscessus; assay: Antibacterial activity against CF patient derived Mycobacterium abscessus subsp. massiliense isolate 122 smooth variant after 3 to 5 days by two fold serial dilution method; format: functional; outline: as §1
[12] = Antibacterial activity against non CF patient derived Mycobacterium abscessus subsp. bolletii isolate 17 smooth variant after 3 to 5 days by two fold serial dilution method; format: functional; details: Mycobacteroides abscessus; outline: as §1
[13] = Antibacterial activity against CF patient derived Mycobacterium abscessus subsp. bolletii isolate 97 smooth variant after 3 to 5 days by two fold serial dilution method; format: functional; details: Mycobacteroides abscessus; outline: as §1
[14] = Antibacterial activity against CF patient derived Mycobacterium abscessus subsp. bolletii isolate 114 smooth variant after 3 to 5 days by two fold serial dilution method; format: functional; details: Mycobacteroides abscessus; outline: as §1
[15] = Antibacterial activity against CF patient derived Mycobacterium abscessus subsp. bolletii isolate 112 rough variant after 3 to 5 days by two fold serial dilution method; format: functional; details: Mycobacteroides abscessus; outline: as §1
[16] = tested on: Mycobacteroides abscessus; assay: Antibacterial activity against Mycobacterium abscessus CIP_PIPD1 harboring MAB_4508 g925c/A309P mutant after 3 to 5 days by two fold serial dilution method; format: functional; outline: as §1
[17] = tested on: Mycobacteroides abscessus; assay: Antibacterial activity against Mycobacterium abscessus CIP104536 smooth variant harboring pMV261 MAB_4508_A309P mutant at 0.5 to 1 ug/ml after 3 days; format: functional
Outline: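 M. abscessus overexpressing wild-type or A309P MAB_4508 from pMV261 plated on 7H10 agar with 10% OADC containing drug; plates incubated at 30 °C for 3 days before growth inspection.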

[18] = tested on: Mycobacteroides abscessus; assay: (§2) Inhibition of MmpL3 in Mycobacterium abscessus CIP104536 smooth variant assessed as reduction in trehalose dimycolate synthesis up to 6.2 ug/ml preincubated for 1 hr followed by [14C]acetic acid addition measured after 2 hrs by TLC based autoradiography analysis
Outline: (§3)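 Exponential cultures in 7H9 with OADC exposed to increasing drug concentrations for 1 h at 37 °C with agitation, then labelled with 1 μCi/mL [14C]acetate (56 mCi/mmol) for 2 h; apolar lipids (TMM, TDM) run on TLC in chloroform/methanol/water 40:8:1; MAME and arabinogalactan-bound mycolates in petroleum ether/acetone 95:5; autoradiography.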

[19] = tested on: Mycobacteroides abscessus; assay: Inhibition of MmpL3 in Mycobacterium abscessus CIP104536 smooth variant assessed as increase in accumulation of trehalose monomycolate up to 6.2 ug/ml preincubated for 1 hr followed by [14C]acetic acid addition measured after 2 hrs by TLC based autoradiography analysis; outline: as §3
[20] = tested on: Mycobacteroides abscessus; assay: as §2, with “MmpL3 A309P mutant” for “MmpL3”, “variant harboring pMV261 MAB_4508_A309P mutant” for “variant”, “monomycolate transport at” for “dimycolate synthesis up to”; outline: as §3
[21] = Permeability of the compound at 25 uM at pH 5 after 4 hrs by LC-MS based PAMPA; format: physicochemical; details: read-out: permeability
Outline: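 PAMPA: 25 μM compound in aqueous buffer at pH 7.4 or 5.0 (pH adjusted with NaOH) in donor plate, triplicate; acceptor membrane coated with GIT-0 lipid, acceptor sink buffer; 4 h at 25 ± 2 °C; donor and acceptor solutions analysed by LC-MS (UPLC).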

[22] = biological target: Cytochrome P450 2C9 (Homo sapiens, UniProt P11712); assay: Inhibition of CYP2C9 in human liver microsomes preincubated for 5 mins followed by NADPH addition measured after 10 mins by LC-MS/MS analysis; format: ADME
Chain of Cytochrome P450 2C9 (P11712 whole entry): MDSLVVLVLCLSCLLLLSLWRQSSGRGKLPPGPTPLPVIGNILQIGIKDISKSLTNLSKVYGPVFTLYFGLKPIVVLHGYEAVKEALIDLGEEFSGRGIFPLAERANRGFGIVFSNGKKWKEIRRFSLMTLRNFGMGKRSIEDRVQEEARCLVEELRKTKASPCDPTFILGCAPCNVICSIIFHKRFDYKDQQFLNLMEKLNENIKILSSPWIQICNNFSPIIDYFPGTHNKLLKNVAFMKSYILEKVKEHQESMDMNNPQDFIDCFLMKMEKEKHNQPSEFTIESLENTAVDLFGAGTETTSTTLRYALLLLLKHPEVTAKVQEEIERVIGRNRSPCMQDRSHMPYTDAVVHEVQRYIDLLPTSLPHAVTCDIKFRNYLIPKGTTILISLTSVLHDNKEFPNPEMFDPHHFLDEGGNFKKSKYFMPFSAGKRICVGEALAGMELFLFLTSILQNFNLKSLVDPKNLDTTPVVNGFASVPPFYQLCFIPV

[23] = biological target: CYP3A4 (Homo sapiens, UniProt P08684); assay: Inhibition of CYP3A4 in human liver microsomes preincubated for 5 mins followed by NADPH addition at 10 uM measured after 5 mins by LC-MS/MS analysis relative to control; format: ADME
Chain of CYP3A4 (P08684 whole entry): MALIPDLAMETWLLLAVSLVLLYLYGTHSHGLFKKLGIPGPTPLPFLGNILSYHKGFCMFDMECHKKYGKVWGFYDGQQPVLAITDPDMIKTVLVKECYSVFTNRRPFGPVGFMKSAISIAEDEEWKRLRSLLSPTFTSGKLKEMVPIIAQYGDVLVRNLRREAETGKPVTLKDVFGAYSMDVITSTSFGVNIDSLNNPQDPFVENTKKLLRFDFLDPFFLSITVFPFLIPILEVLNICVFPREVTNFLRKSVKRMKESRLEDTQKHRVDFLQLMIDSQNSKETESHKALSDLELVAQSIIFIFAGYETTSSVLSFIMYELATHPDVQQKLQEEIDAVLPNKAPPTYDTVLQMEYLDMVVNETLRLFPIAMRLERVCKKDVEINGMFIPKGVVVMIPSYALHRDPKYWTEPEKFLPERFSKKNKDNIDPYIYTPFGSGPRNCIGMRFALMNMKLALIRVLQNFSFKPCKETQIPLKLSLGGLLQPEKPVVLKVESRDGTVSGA

[24] = tested on: Salmonella typhimurium; assay: Mutagenicity in Salmonella typhimurium TA100 in presence of rat liver S9 fraction assessed as increase in revertant colonies at 0.24 to 500 ug/well after 72 hrs by Ames test relative to control; format: toxicity; details: salmonella enterica subsp. enterica serovar typhimurium, s9, 72 h
Outline: (§4)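 Reverse mutation at histidine locus in S. typhimurium TA98 (frameshift) and TA100 (base-pair substitution), with and without S9; 0.24−500 μg/well; 37 ± 2 °C for 72 h, triplicates; DMSO vehicle; sodium azide, 2-nitrofluorene, 2-aminoanthracene positive controls; positive if revertants rise ≥2-fold over negative control dose-dependently.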

[25] = tested on: Salmonella typhimurium; assay: Mutagenicity in Salmonella typhimurium TA98 assessed as increase in revertant colonies at 0.24 to 500 ug/well after 72 hrs by Ames test relative to control; format: toxicity; details: salmonella enterica subsp. enterica serovar typhimurium; outline: as §4

Compound: O=C(NC1CCCCCC1)c1cc2c(Cl)cc(Cl)cc2[nH]1
- MIC [1]: 0.125 µg/mL (≈ 0.384 µM)
- selectivity ratio [2]: 2050 to 4100
- MIC [3]: 0.125 µg/mL (≈ 0.384 µM)
- MIC [4]: 0.125 µg/mL (≈ 0.384 µM)
- MIC [5]: 0.125 µg/mL (≈ 0.384 µM)
- MIC [6]: 0.125 µg/mL (≈ 0.384 µM)
- MIC [7]: 0.125 µg/mL (≈ 0.384 µM)
- MIC [8]: 0.125 µg/mL (≈ 0.384 µM)
- MIC [9]: 0.125 µg/mL (≈ 0.384 µM)
- MIC [10]: 0.125 µg/mL (≈ 0.384 µM)
- MIC [11]: 0.125 µg/mL (≈ 0.384 µM)
- MIC [12]: 0.125 µg/mL (≈ 0.384 µM)
- MIC [13]: 0.125 µg/mL (≈ 0.384 µM)
- MIC [14]: 0.125 µg/mL (≈ 0.384 µM)
- MIC [15]: 0.125 µg/mL (≈ 0.384 µM)
- MIC [16]: 32 µg/mL (≈ 98.4 µM)
- Activity [17]: inactive
- inhibition [18]: Active
- inhibition [19]: Active
- inhibition [20]: Active
- Papp at 4 h, 25 µM [21]: 0.3 ×10⁻⁶ cm/s
- pIC50 [22]: ≥ 4.70
- inhibition at 5 min, 10 µM [23]: 1%
- fold change (FC) [24]: < 2
- fold change (FC) [25]: < 2

— ChEMBL document CHEMBL4014347, “Targeting Mycolic Acid Transport by Indole-2-carboxamides for the Treatment of Mycobacterium abscessus Infections” (J Med Chem, 2017)
